Assay results: ChEMBL document CHEMBL4028879, “Structure-Activity Relationship Studies of Pyrimido[5,4-b]indoles as Selective Toll-Like Receptor 4 Ligands” (J Med Chem, 2017)
Calls of active or inactive are those of the source. The rule behind the calls is not given here.

Assays:
[1] = target: T1, Toll-like receptor 4 (Mus musculus) (UniProt Q9QUK6); experiment: Agonist activity at mouse TLR4 expressed in HEK293 blue cells assessed as induction of NF-kappaB activation-mediated SEAP production by measuring AUC after 20 to 24 hrs by colorimetric assay relative to N-cyclohexyl-2-(5-methyl-4-oxo-3-phenyl-4,5-dihydro-3H-pyrimido[5,4-b]indol-2-ylthio)acetamide; assay type: cell-based
T1 sequence (whole entry): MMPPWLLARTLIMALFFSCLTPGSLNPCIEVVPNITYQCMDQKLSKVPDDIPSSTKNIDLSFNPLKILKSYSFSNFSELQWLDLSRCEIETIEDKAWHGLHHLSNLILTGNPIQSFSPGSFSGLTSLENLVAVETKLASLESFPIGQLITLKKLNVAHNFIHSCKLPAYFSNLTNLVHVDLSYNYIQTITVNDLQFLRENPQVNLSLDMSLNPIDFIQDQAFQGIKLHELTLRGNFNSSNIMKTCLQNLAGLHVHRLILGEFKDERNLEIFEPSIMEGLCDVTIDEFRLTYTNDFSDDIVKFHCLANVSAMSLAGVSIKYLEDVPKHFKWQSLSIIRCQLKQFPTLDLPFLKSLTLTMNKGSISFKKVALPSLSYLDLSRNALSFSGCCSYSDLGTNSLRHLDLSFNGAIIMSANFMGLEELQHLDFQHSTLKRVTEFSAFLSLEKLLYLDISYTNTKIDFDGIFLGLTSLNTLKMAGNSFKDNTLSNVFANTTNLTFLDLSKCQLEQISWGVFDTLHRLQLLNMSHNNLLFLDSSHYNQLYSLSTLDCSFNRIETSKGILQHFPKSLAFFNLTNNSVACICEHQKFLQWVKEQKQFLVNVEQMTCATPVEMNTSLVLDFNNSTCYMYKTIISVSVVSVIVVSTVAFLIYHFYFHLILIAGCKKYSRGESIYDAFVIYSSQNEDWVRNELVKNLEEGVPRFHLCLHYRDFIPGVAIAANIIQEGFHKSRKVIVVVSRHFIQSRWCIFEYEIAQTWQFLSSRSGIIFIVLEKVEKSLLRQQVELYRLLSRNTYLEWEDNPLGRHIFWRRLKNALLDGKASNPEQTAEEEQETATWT

Toll-like receptor 4 [2] = target: T2, Toll-like receptor 4 (Homo sapiens, UniProt O00206); experiment: Agonist activity at TLR4 in human PBMC assessed as induction of IL-8 release at 0.1 to 10 uM after 18 hrs by ELISA
T2 sequence (O00206 whole entry): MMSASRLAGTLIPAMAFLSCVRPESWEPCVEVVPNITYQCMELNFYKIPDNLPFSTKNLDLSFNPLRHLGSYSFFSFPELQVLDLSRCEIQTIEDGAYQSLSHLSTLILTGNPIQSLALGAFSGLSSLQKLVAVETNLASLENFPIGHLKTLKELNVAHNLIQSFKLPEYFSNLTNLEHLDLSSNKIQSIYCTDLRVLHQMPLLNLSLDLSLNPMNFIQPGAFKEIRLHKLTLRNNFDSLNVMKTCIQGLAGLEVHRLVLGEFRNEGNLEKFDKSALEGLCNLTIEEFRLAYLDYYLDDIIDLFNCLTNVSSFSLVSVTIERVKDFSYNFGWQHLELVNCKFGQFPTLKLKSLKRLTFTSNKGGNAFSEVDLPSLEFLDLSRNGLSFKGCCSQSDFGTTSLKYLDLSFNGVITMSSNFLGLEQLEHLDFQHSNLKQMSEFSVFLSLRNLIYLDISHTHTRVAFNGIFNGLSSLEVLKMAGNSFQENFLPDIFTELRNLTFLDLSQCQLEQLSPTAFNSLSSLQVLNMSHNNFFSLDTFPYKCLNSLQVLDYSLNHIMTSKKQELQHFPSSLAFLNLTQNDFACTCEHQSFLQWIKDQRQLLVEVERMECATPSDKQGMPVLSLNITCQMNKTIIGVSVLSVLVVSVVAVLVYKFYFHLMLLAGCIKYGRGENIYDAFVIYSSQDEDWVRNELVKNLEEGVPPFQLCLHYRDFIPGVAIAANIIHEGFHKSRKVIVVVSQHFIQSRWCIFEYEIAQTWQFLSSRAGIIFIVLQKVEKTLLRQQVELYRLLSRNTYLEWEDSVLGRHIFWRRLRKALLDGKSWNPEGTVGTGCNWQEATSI
Summary of the method: (§1)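 PBMC isolated from blood-bank buffy coats, 1 × 10⁶/mL, stimulated with graded compound doses for 18 h at 37°C, 5% CO₂. IL-6 and IL-8 in supernatants measured by ELISA. Data are mean ± SEM, representative of three independent experiments. Two-way ANOVA with Dunnett's post hoc test.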

[3] = target: T1, Toll-like receptor 4 (Mus musculus); experiment: Agonist activity at TLR4 in C57BL/6 mouse primary BMDC assessed as induction of CCL5 release at 0.1 to 10 uM after 18 hrs by ELISA
Summary of the method: (§2)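 BMDC from C57BL/6 mice, 1 × 10⁵ cells/well in RPMI 1640 with 10% FBS and penicillin/streptomycin. Graded doses for 18 h at 37°C, 5% CO₂. IL-6 or CCL5 in supernatants measured by ELISA, detection limit 15 pg/mL. Positive control ultrapure LPS-EB 10 ng/mL. Significance by two-way ANOVA with Dunnett's post hoc test.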

[4] = Cytotoxicity against C57BL/6 mouse primary BMDC assessed as cell viability at 5 uM after 18 hrs by MTT assay relative to control; assay type: cell-based; conditions: primary BMDC (bone marrow-derived dendritic cells), read-out: Activity
[5] = target: T1, Toll-like receptor 4 (Mus musculus); experiment: Agonist activity at TLR4 in C57BL/6 mouse primary BMDC assessed as induction of IL-6 release at 5 uM after 18 hrs by ELISA relative to N-cyclohexyl-2-(5-methyl-4-oxo-3-phenyl-4,5-dihydro-3H-pyrimido[5,4-b]indol-2-ylthio)acetamide
Toll-like receptor 4 [6] = target: T2, Toll-like receptor 4; experiment: Agonist activity at human TLR4 expressed in HEK293 blue cells assessed as induction of NF-kappaB activation-mediated SEAP production by measuring AUC after 20 to 24 hrs by colorimetric assay relative to N-cyclohexyl-2-(5-methyl-4-oxo-3-phenyl-4,5-dihydro-3H-pyrimido[5,4-b]indol-2-ylthio)acetamide; assay type: cell-based
Mus musculus [7] = experiment: Immunostimulatory activity in wild type C57BL/6 mouse assessed as induction of IL-6 levels in serum at 20 nmol, iv measured at 3 hrs post dose by Luminex beads assay; assay type: functional, organism-based
Summary of the method: (§3)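 Seven- to nine-week-old wild-type C57BL/6 mice (n = 6) injected iv with 20 nmol/animal in 0.1% DMSO in saline. Sera collected 3 h after injection; IL-6, IP-10 and KC quantified by Luminex bead assay, detection limit 2.56 pg/mL. Kruskal–Wallis test with Dunn's post hoc test.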

Mus musculus [8] = experiment: Immunostimulatory activity in wild type C57BL/6 mouse assessed as induction of IP-10 levels in serum at 20 nmol, iv measured at 3 hrs post dose by Luminex beads assay; assay type: functional, organism-based; summary of the method: as §3
HepG2 = experiment: Cytotoxicity against human HepG2 cells assessed as reduction in cell viability at 5 uM after 18 hrs by MTT assay; assay type: cell-based; conditions: hepg2, 18 h
Summary of the method: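 HepG2 cells, 1 × 10⁴/well, exposed overnight (18 h) to 5 μM compound. MTT 0.5 mg/mL then added for six or more hours, followed by lysis and absorbance reading. Mean ± SEM of representative data from three independent experiments.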

[9] = target: T1, Toll-like receptor 4 (Mus musculus); experiment: Agonist activity at TLR4 in C57BL/6 mouse BMDC assessed as induction of IL-6 release at 0.1 to 10 uM after 18 hrs by ELISA; summary of the method: as §2
Toll-like receptor 4 [10] = target: T2, Toll-like receptor 4; experiment: Agonist activity at human TLR4 expressed in HEK293 blue cells assessed as induction of NF-kappaB activation-mediated SEAP production after 20 to 24 hrs by colorimetric assay; assay type: cell-based
Summary of the method: (§4)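 HEK-Blue cells expressing human or mouse TLR4, 2.5 × 10⁴/well in DMEM with 10% FBS, pyruvate, glutamine and antibiotics. Graded doses from 20 mM DMSO stocks, final DMSO 0.05%. Supernatants harvested after 20–24 h; SEAP read by colorimetric substrate at 630 nm. EC50 taken as the concentration giving 50% of maximal activation. LPS 100 ng/mL served as positive control.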

Toll-like receptor 4 [11] = target: T3, Toll-like receptor 4 (Mus musculus, UniProt Q9QUK6); experiment: Agonist activity at mouse TLR4 expressed in HEK293 blue cells assessed as induction of NF-kappaB activation-mediated SEAP production after 20 to 24 hrs by colorimetric assay; assay type: cell-based; summary of the method: as §4
T3 sequence (Q9QUK6 whole entry): T1 sequence (whole entry)

Mus musculus [12] = experiment: Immunostimulatory activity in wild type C57BL/6 mouse assessed as induction of keratinocyte chemo-attractant levels in serum at 20 nmol, iv measured at 3 hrs post dose by Luminex beads assay; assay type: functional, organism-based; summary of the method: as §3
Toll-like receptor 4 [13] = target: T2, Toll-like receptor 4; experiment: Agonist activity at TLR4 in human PBMC assessed as induction of IL-6 release at 0.1 to 10 uM after 18 hrs by ELISA; summary of the method: as §1

Structure (SMILES)	Activity [1] [%]	Activity (Toll-like receptor 4 [2])	Activity [3]	viability at 18 h, 5 µM [4] [%]	Activity [5] [%]	Activity (Toll-like receptor 4 [6]) [%]	Activity (Mus musculus [7])	Activity (Mus musculus [8])	Activity (HepG2)	Activity [9]	EC50 (Toll-like receptor 4 [10]) [nM]	EC50 (Toll-like receptor 4 [11]) [nM]	Activity (Mus musculus [12])	Activity (Toll-like receptor 4 [13])
Cn1c2ccc(-c3ccccc3)cc2c2nc(SCC(=O)NC3CCCCC3)n(-c3ccccc3)c(=O)c21	223	Active	Active	93	123	1560	Active	Active	Non-Toxic	Active	430	820	Active	Active
Cn1c2ccc(-c3ccc4ccccc4c3)cc2c2nc(SCC(=O)NC3CCCCC3)n(-c3ccccc3)c(=O)c21	78	Active	Active	84	137	1300	–	–	Non-Toxic	Active	920	2010	–	Active
Cn1c2c(c3nc(SCC(=O)NC4CCCCC4)n(-c4ccccc4)c(=O)c31)CCCCC2	44	–	Active	95	93	46	Active	Active	Non-Toxic	Active	> 10000	8800	Active	–
Cn1c2ccccc2c2nc(SCC(=O)NC3CCCCC3)n(-c3ccccc3)c(=O)c21	–	Active	Active	97 to 106	–	–	Active	Active	Non-Toxic	Active	8260	3170	Active	Active
